From ChEMBL document CHEMBL1671620, “Mutations in the fks1 gene in Candida albicans, C. tropicalis, and C. krusei correlate with elevated caspofungin MICs uncovered in AM3 medium using the method of the European Committee on Antibiotic Susceptibility Testing” (2008)
Converted amounts (≈) assume the structure as drawn.

Experiments:
Candida albicans [1] = assay: Antifungal activity against Candida albicans isolate 25 expressing wild type 1,3-beta-glucan synthase grown on AM3 media after 48 hrs by EUCAST microdilution method; format: functional; conditions: isolate 25, 24 h, in the assay text read “after 24 hrs” for “after 48 hrs”
Summary of the method: (§1)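 EUCAST (AFST-EUCAST) broth microdilution with caspofungin at 0.015 to 8 μg/ml final, in AM3 with glucose added to 2% final. Final inoculum was 10⁵ yeast cells/ml, with microplates prepared in batches and stored at −20°C. Plates were incubated at 35°C in humid ambient air and read spectrophotometrically after shaking at 24 h and 48 h. MIC was ≥50% growth reduction versus drug-free well; 90% end point also read at both times.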

Candida albicans [2] = assay: Antifungal activity against Candida albicans isolate 19 harboring 1,3-beta-glucan synthase HS1 point mutant grown on AM3 media after 24 hrs by EUCAST microdilution method; conditions: isolate 19, 24 h
Candida albicans [3] = assay: Antifungal activity against Candida albicans isolate 23 harboring 1,3-beta-glucan synthase HS2 point mutant grown on AM3 media after 24 hrs by EUCAST microdilution method; conditions: isolate 23, 24 h
Candida albicans [4] = assay: Antifungal activity against Candida albicans isolate 9 expressing wild type 1,3-beta-glucan synthase grown on AM3 media after 48 hrs by EUCAST microdilution method; format: functional; conditions: isolate 9, 24 h, in the assay text read “after 24 hrs” for “after 48 hrs”; summary of the method: as §1
Candida albicans [5] = assay: Antifungal activity against Candida albicans isolate 23 harboring 1,3-beta-glucan synthase HS2 point mutant grown on RPMI media after 24 hrs by EUCAST microdilution method; conditions: isolate 23, 24 h
Candida albicans [6] = assay: Antifungal activity against Candida albicans isolate 16 expressing wild type 1,3-beta-glucan synthase grown on AM3 media after 48 hrs by EUCAST microdilution method; format: functional; conditions: isolate 16, 24 h, in the assay text read “after 24 hrs” for “after 48 hrs”; summary of the method: as §1
Candida albicans [7] = assay: Antifungal activity against Candida albicans isolate 17 expressing wild type 1,3-beta-glucan synthase grown on RPMI media after 24 hrs by EUCAST microdilution method; conditions: isolate 17, 24 h
Candida albicans [8] = assay: Antifungal activity against Candida albicans isolate 18 expressing wild type 1,3-beta-glucan synthase grown on RPMI media after 24 hrs by EUCAST microdilution method; conditions: isolate 18, 24 h
Candida albicans [9] = assay: Antifungal activity against Candida albicans isolate 13 expressing wild type 1,3-beta-glucan synthase grown on AM3 media after 48 hrs by EUCAST microdilution method; format: functional; conditions: isolate 13, 24 h, in the assay text read “after 24 hrs” for “after 48 hrs”; summary of the method: as §1
Candida tropicalis [10] = assay: Antifungal activity against Candida tropicalis ATCC 750 expressing wild type 1,3-beta-glucan synthase grown on RPMI media after 48 hrs by EUCAST microdilution method; format: functional; conditions: ATCC 750, 24 h, in the assay text read “24 hrs” for “48 hrs”
Summary of the method: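 EUCAST (AFST-EUCAST) broth microdilution with caspofungin at 0.015 to 8 μg/ml final, in RPMI 1640 buffered to pH 7.0 with 0.165 M MOPS and glucose added to 2% final. Final inoculum was 10⁵ yeast cells/ml. Plates were incubated at 35°C in humid ambient air and read spectrophotometrically after shaking at 24 h and 48 h. MIC was ≥50% growth reduction versus drug-free well; 90% end point also read at both times.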

Candida albicans [11] = assay: Antifungal activity against Candida albicans isolate 8 expressing wild type 1,3-beta-glucan synthase grown on AM3 media after 48 hrs by EUCAST microdilution method; format: functional; conditions: isolate 8, 24 h, in the assay text read “after 24 hrs” for “after 48 hrs”; summary of the method: as §1
Candida albicans [12] = assay: Antifungal activity against Candida albicans isolate 7 expressing wild type 1,3-beta-glucan synthase grown on AM3 media after 48 hrs by EUCAST microdilution method; format: functional; conditions: isolate 7, 24 h, in the assay text read “after 24 hrs” for “after 48 hrs”; summary of the method: as §1
Candida albicans [13] = assay: Antifungal activity against Candida albicans isolate 22 harboring 1,3-beta-glucan synthase HS1 point mutant grown on AM3 media after 24 hrs by EUCAST microdilution method; conditions: isolate 22, 24 h
Candida tropicalis [14] = assay: Antifungal activity against Candida tropicalis isolate 1 expressing wild type 1,3-beta-glucan synthase grown on AM3 media after 48 hrs by EUCAST microdilution method; format: functional; conditions: isolate 1, 24 h, in the assay text read “24 hrs” for “48 hrs”; summary of the method: as §1
Candida albicans [15] = assay: Antifungal activity against Candida albicans isolate B311 expressing wild type 1,3-beta-glucan synthase grown on RPMI media after 24 hrs by EUCAST microdilution method; conditions: isolate B311, 24 h
Candida albicans [16] = assay: Antifungal activity against Candida albicans isolate 10 expressing wild type 1,3-beta-glucan synthase grown on AM3 media after 48 hrs by EUCAST microdilution method; format: functional; conditions: isolate 10, 24 h, in the assay text read “after 24 hrs” for “after 48 hrs”; summary of the method: as §1
Candida albicans [17] = assay: Antifungal activity against Candida albicans isolate 14 expressing wild type 1,3-beta-glucan synthase grown on RPMI media after 24 hrs by EUCAST microdilution method; conditions: isolate 14, 24 h
Candida albicans [18] = assay: Antifungal activity against Candida albicans isolate 12 expressing wild type 1,3-beta-glucan synthase grown on AM3 media after 48 hrs by EUCAST microdilution method; format: functional; conditions: isolate 12, 24 h, in the assay text read “after 24 hrs” for “after 48 hrs”; summary of the method: as §1
Candida albicans [19] = assay: Antifungal activity against Candida albicans isolate 6 expressing wild type 1,3-beta-glucan synthase grown on RPMI media after 24 hrs by EUCAST microdilution method; conditions: isolate 6, 24 h
Candida albicans [20] = assay: Antifungal activity against Candida albicans isolate B311 expressing wild type 1,3-beta-glucan synthase grown on AM3 media after 48 hrs by EUCAST microdilution method; format: functional; conditions: isolate B311, 24 h, in the assay text read “24 hrs” for “48 hrs”; summary of the method: as §1
Candida albicans [21] = assay: Antifungal activity against Candida albicans isolate 10 expressing wild type 1,3-beta-glucan synthase grown on RPMI media after 24 hrs by EUCAST microdilution method; conditions: isolate 10, 24 h
Pichia kudriavzevii [22] = assay: Antifungal activity against Candida krusei ATCC 6258 expressing wild type 1,3-beta-glucan synthase grown on AM3 media after 48 hrs by EUCAST microdilution method; format: functional; conditions: ATCC 6258, 24 h, in the assay text read “after 24 hrs” for “after 48 hrs”; summary of the method: as §1
Candida albicans [23] = assay: Antifungal activity against Candida albicans isolate 3 expressing wild type 1,3-beta-glucan synthase grown on AM3 media after 48 hrs by EUCAST microdilution method; format: functional; conditions: isolate 3, 24 h, in the assay text read “after 24 hrs” for “after 48 hrs”; summary of the method: as §1
Pichia kudriavzevii [24] = assay: Antifungal activity against Candida krusei isolate 1 harboring 1,3-beta-glucan synthase HS1 point mutant grown on AM3 media after 24 hrs by EUCAST microdilution method; conditions: isolate 1, 24 h
Candida albicans [25] = assay: Antifungal activity against Candida albicans isolate 9 expressing wild type 1,3-beta-glucan synthase grown on RPMI media after 24 hrs by EUCAST microdilution method; conditions: isolate 9, 24 h

CC[C@H](C)C[C@H](C)CCCCCCCCC(=O)N[C@H]1C[C@@H](O)[C@@H](NCCN)NC(=O)[C@@H]2[C@@H](O)CCN2C(=O)[C@H]([C@H](O)CCN)NC(=O)[C@H]([C@H](O)[C@@H](O)c2ccc(O)cc2)NC(=O)[C@@H]2C[C@@H](O)CN2C(=O)[C@H]([C@@H](C)O)NC1=O [CASPOFUNGIN]
MIC (Candida albicans [1]): 0.03 µg/mL (≈ 0.0274 µM) | MIC (Candida albicans [2]): 0.5 µg/mL (≈ 0.457 µM) | MIC (Candida albicans [3]): 0.5 µg/mL (≈ 0.457 µM) | MIC (Candida albicans [4]): 0.03 µg/mL (≈ 0.0274 µM) | MIC (Candida albicans [5]): 2 µg/mL (≈ 1.83 µM) | MIC (Candida albicans [6]): 0.03 µg/mL (≈ 0.0274 µM) | MIC (Candida albicans [7]): 0.5 µg/mL (≈ 0.457 µM) | MIC (Candida albicans [8]): 1 µg/mL (≈ 0.915 µM) | MIC (Candida albicans [9]): 0.03 µg/mL (≈ 0.0274 µM) | MIC (Candida tropicalis [10]): 0.5 µg/mL (≈ 0.457 µM) | MIC (Candida albicans [11]): 0.03 µg/mL (≈ 0.0274 µM) | MIC (Candida albicans [12]): 0.06 µg/mL (≈ 0.0549 µM) | MIC (Candida albicans [13]): 1 µg/mL (≈ 0.915 µM) | MIC (Candida tropicalis [14]): 0.06 µg/mL (≈ 0.0549 µM) | MIC (Candida albicans [15]): 0.5 µg/mL (≈ 0.457 µM) | MIC (Candida albicans [16]): 0.06 µg/mL (≈ 0.0549 µM) | MIC (Candida albicans [17]): 1 µg/mL (≈ 0.915 µM) | MIC (Candida albicans [18]): 0.03 µg/mL (≈ 0.0274 µM) | MIC (Candida albicans [19]): 0.5 µg/mL (≈ 0.457 µM) | MIC (Candida albicans [20]): 0.06 µg/mL (≈ 0.0549 µM) | MIC (Candida albicans [21]): 0.5 µg/mL (≈ 0.457 µM) | MIC (Pichia kudriavzevii [22]): 0.06 µg/mL (≈ 0.0549 µM) | MIC (Candida albicans [23]): 0.06 µg/mL (≈ 0.0549 µM) | MIC (Pichia kudriavzevii [24]): 4 µg/mL (≈ 3.66 µM) | MIC (Candida albicans [25]): 0.5 µg/mL (≈ 0.457 µM)
